According to ChEMBL document CHEMBL2380254, “Optimization of tocotrienols as antiproliferative and antimigratory leads” (Eur J Med Chem, 2013):

Tests used:
MDA-MB-468 = assay: Growth inhibition of human MDA-MB-468 cells after 48 hrs by sulforhodamine B assay; assay type: functional; settings: MDA-MB-468, 48 h
How it was run: (§1)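 NCI-60 panel cells grown in RPMI 1640 with 5% FBS and 2 mM L-glutamine, seeded at 5000–40,000 cells/well and preincubated 24 h. Five 10-fold dilutions (0.001–100 µM) from DMSO stocks were added for 48 h at 37 °C. Adherent cells were fixed with cold TCA (10% final) for 60 min at 4 °C, stained with 0.4% SRB, and read at 515 nm. GI50 was set where 100×(T−T0)/(C−T0)=50.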

NCI-H226 = assay: Growth inhibition of human NCI-H226 cells after 48 hrs by sulforhodamine B assay; assay type: functional; settings: NCI-H226, 48 h; how it was run: as §1
MCF7 = assay: Growth inhibition of human MCF7 cells after 48 hrs by sulforhodamine B assay; assay type: functional; settings: MCF7, 48 h; how it was run: as §1
HOP-62 = assay: Growth inhibition of human HOP62 cells after 48 hrs by sulforhodamine B assay; assay type: functional; settings: HOP-62, 48 h
How it was run: (§2)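 NCI-60 screen: cells in RPMI 1640 with 5% FBS and 2 mM glutamine, 5000–40,000 cells/well, preincubated 24 h. Five concentrations (10-fold dilutions; 100 to 0.001 µM) applied for 48 h at 37 °C. TCA fixation, SRB stain, absorbance at 515 nm. Time-zero plates included; GI50 where 100×(T−T0)/(C−T0)=50.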

SW-620 = assay: Growth inhibition of human SW620 cells after 48 hrs by sulforhodamine B assay; assay type: functional; settings: SW-620, 48 h
How it was run: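 NCI-60 five-dose screen. Cells were grown in RPMI 1640 with 5% FBS and 2 mM L-glutamine, plated at 5000–40,000 cells/well and incubated 24 h before dosing, with T0 plates TCA-fixed. DMSO stocks were diluted to doses of […] and exposed 48 h at 37 °C, 5% CO2. Cells were fixed with cold TCA (final 10%, 60 min, 4 °C), stained with 0.4% SRB in 1% acetic acid for 10 min, solubilized in 10 mM trizma base and read at 515 nm. GI50 is where 100×(T−T0)/(C−T0)=50.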

NCI-H23 = assay: Growth inhibition of human NCI-H23 cells assessed as cell growth at 10 uM after 48 hrs by sulforhodamine B assay; assay type: functional; settings: NCI-H23, 48 h, read-out: Activity
How it was run: (§3)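 Single-dose NCI-60 screen: adherent cells in RPMI 1640 with 5% FBS were exposed to 10 µM for 48 h at 37 °C after a 24 h preincubation. They were fixed in situ with cold TCA (10% final), stained with 0.4% SRB in 1% acetic acid, solubilized in 10 mM Tris base, and read at 515 nm. Percent growth was taken relative to time-zero and control plates.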

U-251 = assay: Growth inhibition of human U251 cells assessed as cell growth at 10 uM after 48 hrs by sulforhodamine B assay; assay type: functional; settings: U-251, 48 h, read-out: Activity
How it was run: (§4)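 Single-dose NCI-60 test at 10 µM. Cells were grown in RPMI 1640 with 5% FBS and 2 mM L-glutamine, preincubated 24 h, with T0 plates TCA-fixed. Exposure was 48 h at 37 °C, 5% CO2. Cells were fixed with cold TCA (final 10%, 4 °C, 60 min), stained with SRB and read at 515 nm. Percent growth was taken relative to T0 and untreated control; negative values denote cell kill.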

RXF 393 [1] = assay: Growth inhibition of human RXF393 cells after 48 hrs by sulforhodamine B assay; assay type: functional; settings: RXF 393, 48 h; how it was run: as §1
SK-MEL-5 = assay: Growth inhibition of human SK-MEL-5 cells assessed as cell growth at 10 uM after 48 hrs by sulforhodamine B assay; assay type: functional; settings: SK-MEL-5, 48 h, read-out: Activity; how it was run: as §3
NCI-H322M = assay: Growth inhibition of human NCI-H322M cells after 48 hrs by sulforhodamine B assay; assay type: functional; how it was run: as §1
SF-268 = assay: Growth inhibition of human SF268 cells assessed as cell growth at 10 uM after 48 hrs by sulforhodamine B assay; assay type: functional; settings: SF-268, 48 h, read-out: Activity; how it was run: as §3
MDA-MB-231 [2] = assay: Growth inhibition of human MDA-MB-231 cells assessed as cell growth at 10 uM after 48 hrs by sulforhodamine B assay; assay type: functional; settings: MDA-MB-231, 48 h, read-out: Activity; how it was run: as §3
MDA-MB-231 [3] = assay: Growth inhibition of human MDA-MB-231 cells after 48 hrs by sulforhodamine B assay; assay type: functional; settings: MDA-MB-231, 48 h; how it was run: as §1
COLO 205 = assay: Growth inhibition of human COLO205 cells after 48 hrs by sulforhodamine B assay; assay type: functional; settings: COLO 205, 48 h; how it was run: as §2
SK-MEL-28 = assay: Growth inhibition of human SK-MEL-28 cells assessed as cell growth at 10 uM after 48 hrs by sulforhodamine B assay; assay type: functional; settings: SK-MEL-28, 48 h, read-out: Activity; how it was run: as §3
SF-295 = assay: Growth inhibition of human SF295 cells after 48 hrs by sulforhodamine B assay; assay type: functional; settings: SF-295, 48 h; how it was run: as §1
KM12 = assay: Growth inhibition of human KM12 cells assessed as cell growth at 10 uM after 48 hrs by sulforhodamine B assay; assay type: functional; settings: KM12, 48 h, read-out: Activity
How it was run: (§5)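 NCI-60 single-dose screen at 10 µM: cells in RPMI 1640 with 5% FBS, preincubated 24 h, then exposed 48 h at 37 °C. TCA fixation (16% final for suspension cells), SRB staining, absorbance 515 nm. Percent growth relative to time-zero and untreated control plates; negative values indicate cell kill.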

TK-10 = assay: Growth inhibition of human TK10 cells assessed as cell growth at 10 uM after 48 hrs by sulforhodamine B assay; assay type: functional; settings: TK-10, 48 h, read-out: Activity; how it was run: as §4
SK-MEL-2 = assay: Growth inhibition of human SK-MEL-2 cells after 48 hrs by sulforhodamine B assay; assay type: functional; settings: SK-MEL-2, 48 h; how it was run: as §1
M14 = assay: Growth inhibition of human M14 cells assessed as cell growth at 10 uM after 48 hrs by sulforhodamine B assay; assay type: functional; settings: M14, 48 h, read-out: Activity; how it was run: as §5
MCF-10A = assay: Antiproliferative activity against human MCF10A cells by MTT assay; assay type: cell-based
How it was run: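 MCF10A kept in DMEM/F12 with 5% horse serum, hydrocortisone, cholera toxin, insulin and EGF, plated at 10 × 10^4 cells/well. Compounds from DMSO stock (final DMSO <0.1%, equal across groups) fed in serum-free media. Viable cell number by MTT; IC50 by non-linear regression.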

MDA-MB-231 [4] = assay: Antiproliferative activity against human MDA-MB-231 cells by MTT assay; assay type: functional, cell-based
How it was run: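 Cells plated at 8 × 10^3/well (MDA-MB-231) or 10^4/well (MCF7) in 96-well plates. Compounds fed in media with 5% FBS (MDA-MB-231) or 1% FBS (MCF7). MTT read-out of viable cells.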

RXF 393 [5] = assay: Growth inhibition of human RXF393 cells assessed as cell growth at 10 uM after 48 hrs by sulforhodamine B assay; assay type: functional; settings: RXF 393, 48 h, read-out: Activity; how it was run: as §3

## CC(C)=CCC/C(C)=C/CC/C(C)=C/CC[C@]1(C)CCc2c3c(cc(C)c2O1)OCN(CCCCCO)C3
MDA-MB-468
  GI50: 4.14 µM
NCI-H226
  GI50: 6.19 µM
MCF7
  GI50: 3.74 µM
HOP-62
  GI50: 5.9 µM
SW-620
  GI50: 6.05 µM
NCI-H23
  growth at 10 µM: 92.9%
U-251
  growth at 10 µM: -19.9%
RXF 393 [1]
  GI50: 1.94 µM
SK-MEL-5
  growth at 10 µM: 83.9%
NCI-H322M
  GI50: 6.35 µM
SF-268
  growth at 10 µM: 48.5%
MDA-MB-231 [2]
  growth at 10 µM: 46.1%
MDA-MB-231 [3]
  GI50: 5.87 µM
COLO 205
  GI50: 3.39 µM
SK-MEL-28
  growth at 10 µM: 34.7%
SF-295
  GI50: 6.12 µM
KM12
  growth at 10 µM: 13%
TK-10
  growth at 10 µM: 76.3%
SK-MEL-2
  GI50: 7.47 µM
M14
  growth at 10 µM: 57.9%
MCF-10A
  IC50: 4.6 µM
MDA-MB-231 [4]
  IC50: 9 µM

## CC(C)=CCC/C(C)=C/CC/C(C)=C/CC[C@]1(C)CCc2c3c(cc(C)c2O1)OCN(CCc1ccc(O)cc1)C3
MDA-MB-468
  GI50: 1.55 µM
NCI-H226
  GI50: 5.4 µM
MCF7
  GI50: 1.28 µM
HOP-62
  GI50: 5.66 µM
SW-620
  GI50: 1.59 µM
NCI-H23
  growth at 10 µM: 27.2%
U-251
  growth at 10 µM: -32%
RXF 393 [1]
  GI50: 3.34 µM
SK-MEL-5
  growth at 10 µM: 73.8%
NCI-H322M
  GI50: 6.2 µM
SF-268
  growth at 10 µM: 18.2%
MDA-MB-231 [2]
  growth at 10 µM: 46.9%
MDA-MB-231 [3]
  GI50: 4.65 µM
COLO 205
  GI50: 0.958 µM
SK-MEL-28
  growth at 10 µM: -83.8%
SF-295
  GI50: 6.22 µM
KM12
  growth at 10 µM: -19.4%
TK-10
  growth at 10 µM: 100%
SK-MEL-2
  GI50: 7.02 µM
M14
  growth at 10 µM: 9.79%
MCF-10A
  IC50: 1.9 µM
MDA-MB-231 [4]
  IC50: > 5 µM

## CC(C)=CCC/C(C)=C/CC/C(C)=C/CC[C@]1(C)CCc2c3c(cc(C)c2O1)OCN(C1CCN(Cc2ccccc2)CC1)C3
MDA-MB-468
  GI50: 1.41 µM
NCI-H226
  GI50: 2.21 µM
MCF7
  GI50: 1.59 µM
HOP-62
  GI50: 1.82 µM
SW-620
  GI50: 0.48 µM
NCI-H23
  growth at 10 µM: 38.7%
U-251
  growth at 10 µM: -66.6%
RXF 393 [1]
  GI50: 1.22 µM
SK-MEL-5
  growth at 10 µM: 110%
NCI-H322M
  GI50: 1.85 µM
SF-268
  growth at 10 µM: 12.9%
MDA-MB-231 [2]
  growth at 10 µM: 18.2%
MDA-MB-231 [3]
  GI50: 1.63 µM
COLO 205
  GI50: 2 µM
SK-MEL-28
  growth at 10 µM: 60%
SF-295
  GI50: 1.88 µM
KM12
  growth at 10 µM: -44%
TK-10
  growth at 10 µM: 82.5%
SK-MEL-2
  GI50: 2.3 µM
M14
  growth at 10 µM: 50.1%

## CC(C)=CCC/C(C)=C/CC/C(C)=C/CC[C@]1(C)CCc2c3c(c(C)c(C)c2O1)OCN(CCCCCO)C3
MDA-MB-468
  GI50: 4.14 µM
NCI-H226
  GI50: 6.19 µM
MCF7
  GI50: 3.74 µM
HOP-62
  GI50: 5.9 µM
SW-620
  GI50: 6.05 µM
NCI-H23
  growth at 10 µM: 94.5%
U-251
  growth at 10 µM: 58.6%
RXF 393 [1]
  GI50: 1.94 µM
SK-MEL-5
  growth at 10 µM: 108%
NCI-H322M
  GI50: 6.35 µM
SF-268
  growth at 10 µM: 75.9%
MDA-MB-231 [2]
  growth at 10 µM: 55%
MDA-MB-231 [3]
  GI50: 5.87 µM
COLO 205
  GI50: 3.39 µM
SK-MEL-28
  growth at 10 µM: 99.7%
SF-295
  GI50: 6.12 µM
KM12
  growth at 10 µM: 29.3%
TK-10
  growth at 10 µM: 97.5%
SK-MEL-2
  GI50: 7.47 µM
M14
  growth at 10 µM: 107%
MCF-10A
  IC50: 8.9 µM
MDA-MB-231 [4]
  IC50: > 50 µM

## CC(C)=CCC/C(C)=C/CC/C(C)=C/CC[C@]1(C)CCc2c3c(cc(C)c2O1)OCN(CCCO)C3
MDA-MB-468
  GI50: 1.56 µM
NCI-H226
  GI50: 2.31 µM
MCF7
  GI50: 1.66 µM
RXF 393 [5]
  growth at 10 µM: -90.5%
HOP-62
  GI50: 1.78 µM
SW-620
  GI50: 1.83 µM
NCI-H23
  growth at 10 µM: 51.9%
U-251
  growth at 10 µM: -83.4%
RXF 393 [1]
  GI50: 1.2 µM
SK-MEL-5
  growth at 10 µM: 57.5%
NCI-H322M
  GI50: 1.87 µM
SF-268
  growth at 10 µM: -78.5%
MDA-MB-231 [2]
  growth at 10 µM: 10.6%
MDA-MB-231 [3]
  GI50: 1.63 µM
COLO 205
  GI50: 1.98 µM
SK-MEL-28
  growth at 10 µM: -50.7%
SF-295
  GI50: 1.76 µM
KM12
  growth at 10 µM: -77.4%
TK-10
  growth at 10 µM: 75.9%
SK-MEL-2
  GI50: 2.27 µM
M14
  growth at 10 µM: 15.1%
MCF-10A
  IC50: 6.5 µM
MDA-MB-231 [4]
  IC50: > 10 µM
